Assay results as given in ChEMBL document CHEMBL1255277, “Acinetobacter radioresistens as a silent source of carbapenem resistance for Acinetobacter spp” (2008).
Converted amounts (≈) assume the structure as drawn. The source made the active and inactive calls. The calls are words filed in the database; no cut-off is given here.

Assays:
[1] = tested on: Acinetobacter baumannii; assay: Activity of beta lactamase OXA23 in Acinetobacter baumannii Ab13 assessed as compound hydrolysis rate per mg of protein by spectrophotometry
In short: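 Crude culture extract (enzyme source) of the strain; hydrolysis followed by UV spectrophotometry with 100 μM benzylpenicillin or imipenem as substrate; rate expressed as U/mg of protein.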

[2] = tested on: Acinetobacter radioresistens; assay: Antimicrobial activity against Acinetobacter radioresistens isolates by Etest; type: functional
In short: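 MICs determined by Etest on Mueller-Hinton agar at 37°C; strains previously grown overnight at 37°C on Mueller-Hinton agar plates.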

[3] = tested on: Escherichia coli; assay: Antimicrobial activity against Escherichia coli TOP10 harboring Beta-lactamase OXA-23 by Etest; type: functional
In short: (§1)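 MIC read by Etest on Mueller-Hinton agar at 37°C. Test strains were E. coli TOP10 and TOP10 recombinants carrying cloned OXA-23-like oxacillinase genes. Recombinant clones had been selected on kanamycin (30 μg/ml) plus amoxicillin (30 μg/ml), and cloned inserts were confirmed by double-strand sequencing.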

[4] = tested on: Escherichia coli; assay: Antimicrobial activity against Escherichia coli TOP10 harboring Beta-lactamase OXA-102 by Etest; type: functional; in short: as §1
[5] = tested on: Escherichia coli; assay: Antimicrobial activity against Escherichia coli TOP10 harboring Beta-lactamase OXA-103 by Etest; type: functional; in short: as §1
[6] = tested on: Escherichia coli; assay: Antimicrobial activity against Escherichia coli TOP10 harboring Beta-lactamase OXA-105 by Etest; type: functional; in short: as §1
[7] = tested on: Escherichia coli; assay: Antimicrobial activity against Escherichia coli TOP10 by Etest; type: functional; in short: as §1

Row | Structure (SMILES) | Activity [1] | growth inhibition (GI) [2] | MIC [3] | MIC [4] | MIC [5] | MIC [6] | MIC [7]
1 | CC1(C)S[C@@H]2[C@H](NC(=O)Cc3ccccc3)C(=O)N2[C@H]1C(=O)O | 5 U |  |  |  |  |  | 
2 | C[C@@H](O)[C@H]1C(=O)N2C(C(=O)O)=C(S[C@@H]3CN[C@H](C(=O)N(C)C)C3)[C@H](C)[C@H]12 [MEROPENEM] |  | Active | 0.047 µg/mL (≈ 0.123 µM) | 0.094 µg/mL (≈ 0.245 µM) | 0.094 µg/mL (≈ 0.245 µM) | 0.094 µg/mL (≈ 0.245 µM) | 0.047 µg/mL (≈ 0.123 µM)
3 | C[C@@H](O)[C@H]1C(=O)N2C(C(=O)O)=C(S[C@@H]3CN[C@H](C(=O)Nc4cccc(C(=O)O)c4)C3)[C@H](C)[C@H]12 [ERTAPENEM] |  | Active | 0.012 µg/mL (≈ 0.0252 µM) | 0.125 µg/mL (≈ 0.263 µM) | 0.125 µg/mL (≈ 0.263 µM) | 0.125 µg/mL (≈ 0.263 µM) | 0.004 µg/mL (≈ 0.00841 µM)
4 | C[C@@H](O)[C@H]1C(=O)N2C(C(=O)O)=C(SCCNC=N)C[C@H]12 [IMIPENEM ANHYDROUS] | 0.2 U | Active | 1 µg/mL (≈ 3.34 µM) | 1 µg/mL (≈ 3.34 µM) | 1 µg/mL (≈ 3.34 µM) | 1 µg/mL (≈ 3.34 µM) | 0.125 µg/mL (≈ 0.418 µM)
